In general, Ki refers to a measure of affinity in units of concentration, obtained from inhibition or displacement. A word on the inhibition: it is the relative decrease from the control value, in per cent.

The source made the active and inactive calls. The rule behind the calls is not given here.

The target in series [1] is T1, 5-hydroxytryptamine receptor 1B (Homo sapiens, UniProt P28222). The series can be described thus: Binding affinity to 5HT1B receptor expressed in CHO cells. The series is classed as cell-based. In a few lines: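 Frozen membranes from stably transfected CHO cells expressing 5-HT1B, 10 μg/well. Buffer: 50 mM Tris-HCl, 4 mM MgCl2, 4 mM CaCl2, 1 mM EDTA, pH 7.4. [3H]GR125743 at 0.5 nM final; nonspecific binding defined with 1 μM AZD1134. 11-point dilutions, 10 μM to 170 pM final. 1 h at room temperature, then WGA yttrium silicate SPA beads for 30 min. IC50 and Ki derived with Kenakin correction for ligand depletion.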

Series [2] addresses T1, 5-hydroxytryptamine receptor 1B. The series can be described thus: Antagonist activity at 5HT1B receptor expressed in CHO cells by [35S]GTPgammaS assay. Type of series: functional, cell-based. More on the design: concentration or dose not given beside the values. On the technique in general: Binding of GTPγS marks nucleotide exchange on a G protein.
For series [3], the target named is 5-hydroxytryptamine receptor 2B (Homo sapiens) (UniProt P41595). The series can be described thus: Inhibition of human 5HT2B receptor at 10 uM. In a few lines: (§1)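 Radioligand binding assays from an outside panel of 100 targets, single concentration 10 μM, reported as % effect. Receptor species: human for 5-HT1A, 5-HT2A and 5-HT2B; guinea pig for 5-HT4.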
Series [4] deals with 5-hydroxytryptamine receptor 4 (Cavia porcellus) (UniProt O70528). Kind of series: Inhibition of guinea pig 5HT4 receptor at 10 uM. A digest of the protocol:
as §1

The next series concerns Cavia porcellus. Kind of series: Reversal of NXY041-induced hypothermia in sc dosed guinea pig. Type of series: functional, organism-based.
Series [5] addresses T2, 5-hydroxytryptamine receptor 1A (Homo sapiens) (UniProt P08908).
T2 sequence (whole entry): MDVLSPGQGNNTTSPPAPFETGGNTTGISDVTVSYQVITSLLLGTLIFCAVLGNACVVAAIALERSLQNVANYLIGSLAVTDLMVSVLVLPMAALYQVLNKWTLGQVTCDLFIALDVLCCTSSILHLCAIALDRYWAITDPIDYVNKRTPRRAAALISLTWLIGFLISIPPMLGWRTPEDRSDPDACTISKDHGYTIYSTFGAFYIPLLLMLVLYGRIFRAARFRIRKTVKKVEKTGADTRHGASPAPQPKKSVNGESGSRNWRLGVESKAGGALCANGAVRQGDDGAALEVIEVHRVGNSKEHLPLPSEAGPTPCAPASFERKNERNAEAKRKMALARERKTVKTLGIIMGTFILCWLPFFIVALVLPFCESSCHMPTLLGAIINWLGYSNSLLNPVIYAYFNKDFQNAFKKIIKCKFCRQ
The series can be described thus: Inhibition of human 5HT1A receptor at 10 uM. In a few lines: as §1

For series [6], the target named is 5-hydroxytryptamine receptor 2A (Homo sapiens) (UniProt P28223). The series can be described thus: Inhibition of human 5HT2A receptor at 10 uM. A digest of the protocol: as §1
Series [7] deals with in vitro phospholipidosis assay (no protein target). The series can be described thus: in vitro. The note with it: human.

T1 sequence (P28222 whole entry): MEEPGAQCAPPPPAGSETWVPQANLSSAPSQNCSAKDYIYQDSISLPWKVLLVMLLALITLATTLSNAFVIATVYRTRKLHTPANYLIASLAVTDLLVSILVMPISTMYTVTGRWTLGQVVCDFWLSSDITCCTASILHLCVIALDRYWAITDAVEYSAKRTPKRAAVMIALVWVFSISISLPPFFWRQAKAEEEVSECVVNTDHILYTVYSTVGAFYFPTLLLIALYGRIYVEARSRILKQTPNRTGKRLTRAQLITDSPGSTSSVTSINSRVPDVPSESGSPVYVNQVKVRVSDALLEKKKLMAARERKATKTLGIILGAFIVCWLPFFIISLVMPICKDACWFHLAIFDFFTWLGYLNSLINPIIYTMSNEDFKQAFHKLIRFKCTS
Sequence of 5-hydroxytryptamine receptor 2B (Homo sapiens) (P41595 whole entry): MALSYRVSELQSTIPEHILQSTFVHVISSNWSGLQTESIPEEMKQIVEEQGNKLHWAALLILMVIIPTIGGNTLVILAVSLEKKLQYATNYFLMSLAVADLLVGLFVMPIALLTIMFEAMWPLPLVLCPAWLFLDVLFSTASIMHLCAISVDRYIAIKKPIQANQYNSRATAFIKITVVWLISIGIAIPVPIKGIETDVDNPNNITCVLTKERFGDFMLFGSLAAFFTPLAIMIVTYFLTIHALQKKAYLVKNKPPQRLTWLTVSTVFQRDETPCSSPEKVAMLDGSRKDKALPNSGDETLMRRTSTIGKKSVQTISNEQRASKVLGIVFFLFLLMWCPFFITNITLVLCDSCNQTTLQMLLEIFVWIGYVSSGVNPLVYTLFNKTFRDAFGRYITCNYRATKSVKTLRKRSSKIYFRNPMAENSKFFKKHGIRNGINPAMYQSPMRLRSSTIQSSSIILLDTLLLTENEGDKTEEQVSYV
Sequence of 5-hydroxytryptamine receptor 4 (Cavia porcellus) (O70528 whole entry): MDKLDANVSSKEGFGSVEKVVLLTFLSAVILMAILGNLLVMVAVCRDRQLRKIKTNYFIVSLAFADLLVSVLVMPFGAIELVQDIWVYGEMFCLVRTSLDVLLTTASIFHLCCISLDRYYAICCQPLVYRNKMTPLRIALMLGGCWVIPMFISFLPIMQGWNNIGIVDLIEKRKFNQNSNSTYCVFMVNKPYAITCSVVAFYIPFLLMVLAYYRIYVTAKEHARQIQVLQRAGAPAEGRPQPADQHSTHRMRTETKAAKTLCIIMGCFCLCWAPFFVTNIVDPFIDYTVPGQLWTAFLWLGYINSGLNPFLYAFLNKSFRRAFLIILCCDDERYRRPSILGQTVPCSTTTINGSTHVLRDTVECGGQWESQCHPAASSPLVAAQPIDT
Sequence of 5-hydroxytryptamine receptor 2A (Homo sapiens) (P28223 whole entry): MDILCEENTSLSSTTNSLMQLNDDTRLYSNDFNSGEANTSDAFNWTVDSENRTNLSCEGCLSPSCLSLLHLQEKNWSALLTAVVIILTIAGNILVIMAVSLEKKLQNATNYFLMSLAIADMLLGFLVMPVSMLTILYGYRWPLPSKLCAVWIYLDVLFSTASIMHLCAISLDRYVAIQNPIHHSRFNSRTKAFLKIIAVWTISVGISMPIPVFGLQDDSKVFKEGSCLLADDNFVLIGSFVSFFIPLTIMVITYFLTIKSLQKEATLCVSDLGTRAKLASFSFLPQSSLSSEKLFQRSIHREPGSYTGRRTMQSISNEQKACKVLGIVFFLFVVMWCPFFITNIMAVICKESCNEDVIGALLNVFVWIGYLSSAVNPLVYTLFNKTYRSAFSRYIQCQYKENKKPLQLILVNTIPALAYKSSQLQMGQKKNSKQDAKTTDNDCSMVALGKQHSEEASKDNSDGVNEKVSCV

`COc1cc2c(c(N3CCN(C)CC3)c1)O[C@@H](C(=O)Nc1ccc(N3CCOCC3)cc1)CC2` showed a Ki in series [1] of 12 nM. This compound registered an Activity in series [2] of 120%.
`COC1(c2ccc(NC(=O)c3cc(=O)c4cc(F)cc(-c5c(C)nn(C)c5C)c4o3)cn2)CCOCC1`: the inhibition in series [3] is 4%; in series [4], 30%; in series [5], -8%; in series [6], -5%. For the same compound, the outcome in the series with Cavia porcellus was Active. In series [1], this compound yielded a Ki of 0.43 nM. In series [2], this compound yielded an Activity of 90%.
In series [1], `Cc1n[nH]c(C)c1-c1ccc(C)c2c(O)cc(C(=O)Nc3ccc(N4CCOCC4)cc3)nc12` came in with a Ki of 9.3 nM. For the same compound, the inhibition at 300 µM in series [7] came out at 12%.
For the compound `CCC(=O)N1CCN(c2ccc(NC(=O)c3cc(=O)c4cc(F)cc(N5CCN(C)CC5)c4o3)cc2)CC1`, the inhibitory constant (Ki) in series [1] was 1.7 nM. In series [2], this compound yielded an Activity of 150%.
The matching figures for `COC1(c2ccc(NC(=O)C3CCc4cc(F)cc(-c5c(C)nn(C)c5C)c4O3)cn2)CCOCC1` (stereo unspecified): 0.96 nM and 62%.
In the case of `Cc1n[nH]c(C)c1-c1ccc(C)c2c(=O)cc(C(=O)Nc3ccc(N4CCOCC4)cc3)[nH]c12`, the Activity in series [2] was 33%.

The values are drawn from ChEMBL document CHEMBL1156870, “De novo design of a picomolar nonbasic 5-HT(1B) receptor antagonist” (J Med Chem, 2010).
